Calls of active or inactive are those of the source. No cut-off for these calls is given here.
How the values were obtained:
[1] = Inhibition of bovine chymotrypsin using flurogenic substrate as chymotrypsin substrate 2 by fluorescence assay; set-up: species or system Bos taurus
Method in brief: (§1)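 Progress-curve inhibition kinetics for irreversible covalent inhibitors, fitted to a two-step model: reversible non-covalent binding, then irreversible reaction with the enzyme. kinact is the rate constant of the irreversible step at infinite inhibitor concentration. KI is the inhibitor concentration giving an observed rate constant of 1/2 kinact. The kinact/KI ratio expresses overall potency. Inhibitors were tested as diastereomer mixtures; the dilution series spanned 200 to 26.7 μM.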

Bos taurus [2] = species: Bos taurus; assay: Inhibition of bovine chymotrypsin assessed as inactivation constant using flurogenic substrate as chymotrypsin substrate 2 by fluorescence assay; method in brief: as §1
Bos taurus [3] = species: Bos taurus; assay: Inhibition of bovine chymotrypsin at 100 uM preincubated for 30 mins followed by FP-rhodamine addition measured after 30 mins by fluorescence assay
Method in brief: (§2)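 Competitive activity-based protein profiling. Enzyme was treated with compound at 100 μM, or with DMSO control. Residual active enzyme was then labeled with the general serine hydrolase activity-based probe FP-rhodamine and detected by fluorescent labeling.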

Bos taurus [4] = species: Bos taurus; assay: Inhibition of bovine chymotrypsin assessed as ratio of Kinact to Ki using flurogenic substrate as chymotrypsin substrate 2 by fluorescence assay; method in brief: as §1
Neutrophil elastase = target: T1, Neutrophil elastase (Homo sapiens, UniProt P08246); assay: Inhibition of human neutrophil elastase using flurogenic substrate as elastase substrate V by fluorescence assay; method in brief: as §1
T1 sequence (P08246 whole entry): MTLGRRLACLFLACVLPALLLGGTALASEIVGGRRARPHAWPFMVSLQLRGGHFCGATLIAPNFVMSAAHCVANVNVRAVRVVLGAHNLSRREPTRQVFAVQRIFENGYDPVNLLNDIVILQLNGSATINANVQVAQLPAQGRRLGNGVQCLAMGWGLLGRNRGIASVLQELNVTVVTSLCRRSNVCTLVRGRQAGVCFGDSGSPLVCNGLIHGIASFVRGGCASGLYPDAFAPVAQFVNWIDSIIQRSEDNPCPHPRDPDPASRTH

[5] = target: T2, Neutrophil elastase (Homo sapiens) (UniProt P08246); assay: Inhibition of human neutrophil Elastase assessed as inactivation constant using flurogenic substrate as elastase substrate V by fluorescence assay; method in brief: as §1
T2 sequence (whole entry): T1 sequence (P08246 whole entry)

[6] = target: T2, Neutrophil elastase (Homo sapiens); assay: Inhibition of human neutrophil Elastase assessed as ratio of Kinact to Ki using flurogenic substrate as elastase substrate V by fluorescence assay; method in brief: as §1
Sus scrofa [7] = species: Sus scrofa; assay: Inhibition of porcine pancreatic elastase assessed as ratio of Kinact to Ki using flurogenic substrate as elastase substrate V by fluorescence assay; method in brief: as §1
[8] = target: T3, Cathepsin G (Homo sapiens) (UniProt P08311); assay: Inhibition of human cathepsin G at 100 uM preincubated for 30 mins followed by FP-rhodamine addition measured after 30 mins by fluorescence assay; method in brief: as §2
T3 sequence (whole entry): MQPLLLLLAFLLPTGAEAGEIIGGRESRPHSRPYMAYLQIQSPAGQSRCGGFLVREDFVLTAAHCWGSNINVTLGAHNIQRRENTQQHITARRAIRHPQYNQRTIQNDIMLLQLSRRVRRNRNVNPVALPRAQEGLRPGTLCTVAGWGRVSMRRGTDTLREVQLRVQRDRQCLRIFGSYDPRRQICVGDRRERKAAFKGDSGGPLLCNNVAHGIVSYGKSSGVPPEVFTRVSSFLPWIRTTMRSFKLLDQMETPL

[9] = Inhibition of porcine pancreatic elastase using flurogenic substrate as elastase substrate V by fluorescence assay; set-up: species or system Sus scrofa; method in brief: as §1
[10] = target: T2, Neutrophil elastase (Homo sapiens); assay: Inhibition of human neutrophil Elastase at 100 uM preincubated for 30 mins followed by FP-rhodamine addition measured after 30 mins by fluorescence assay; method in brief: as §2
Sus scrofa [11] = species: Sus scrofa; details: 100 uM

Row | SMILES | Ki [1] [µM] | Kinact (Bos taurus [2]) [×10⁻³ /s] | inhibition (Bos taurus [3]) | Ratio (Bos taurus [4]) | other results
1 | CCCP(=O)(Oc1ccccc1)C(NC(=O)OCc1ccccc1)c1ccccc1 (stereo not drawn) | 14.5 | 5.84 | Active | 404 M⁻¹ s⁻¹ | –
2 | CC(C)(C)P(=O)(Oc1ccccc1)C(NC(=O)OCc1ccccc1)c1ccccc1 (stereo not drawn) | – | – | inactive | – | –
3 | CC(C)CC(NC(=O)OCc1ccccc1)P(=O)(Oc1ccccc1)C(C)(C)C (stereo not drawn) | – | – | inactive | – | –
4 | CCCP(=O)(Oc1ccccc1)C(CC(C)C)NC(=O)OCc1ccccc1 (stereo not drawn) | 13 | 2.44 | Active | 188 M⁻¹ s⁻¹ | –
5 | CCCP(=O)(Oc1ccccc1)C(NC(=O)OCc1ccccc1)C(C)C (stereo not drawn) | – | – | inactive | – | –
6 | CC(C)C(NC(=O)OCc1ccccc1)P(=O)(Oc1ccccc1)Oc1ccccc1 (stereo not drawn) | – | – | – | – | Ki (Neutrophil elastase): 2.96 µM; Kinact [5]: 0.59 ×10⁻³ /s; Ratio [6]: 200 M⁻¹ s⁻¹; Ratio (Sus scrofa [7]): inactive
7 | O=C(NC(Cc1ccccc1)P(=O)(Oc1ccccc1)c1ccccc1)OCc1ccccc1 (stereo not drawn) | 1.4 | 23 | Active | 16.4 ×10³ /M/s | inhibition [8]: Active
8 | CC(C)C(NC(=O)OCc1ccccc1)P(=O)(Oc1ccccc1)C(C)(C)C (stereo not drawn) | – | – | inactive | – | –
9 | O=C(NC(c1ccccc1)P(=O)(Oc1ccccc1)c1ccccc1)OCc1ccccc1 (stereo not drawn) | 0.46 | 1.57 | Active | 3.4 ×10³ /M/s | –
10 | CC(C)C(NC(=O)OCc1ccccc1)P(=O)(Oc1ccccc1)c1ccccc1 (stereo not drawn) | 7.42 | – | Active | – | Ki (Neutrophil elastase): 51 µM; Ki [9]: 132 µM; inhibition [10]: Active; inhibition (Sus scrofa [11]): Active
11 | O=C(NC(Cc1ccccc1)P(=O)(Oc1ccccc1)Oc1ccccc1)OCc1ccccc1 (stereo not drawn) | 0.69 | 5.63 | – | 8.1 ×10³ /M/s | –
12 | CC(C)CC(NC(=O)OCc1ccccc1)P(=O)(Oc1ccccc1)c1ccccc1 (stereo not drawn) | 21.6 | 21.1 | Active | 978 M⁻¹ s⁻¹ | –

Reference: ChEMBL document CHEMBL4622994, “Facile Synthesis of Aminomethyl Phosphinate Esters as Serine Protease Inhibitors with Primed Site Interaction” (ACS Med Chem Lett, 2020)
